Measurements published in ChEMBL document CHEMBL1149447, “Synthesis of 2,5-thiazole butanoic acids as potent and selective alpha(v)beta3 integrin receptor antagonists with improved oral pharmacokinetic properties” (Bioorg Med Chem Lett, 2006).

Experiments:
Rattus norvegicus [1] = assay: AUC/dose(mg/kg) in iv dosed rat; assay type: ADME, organism-based, Plasma; settings: in vivo
Procedure, shortened: (§1)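 Rats were given the compound both orally and intravenously. Oral and IV AUC are each normalized to dose (µg h/ml per mg/kg). The same rat study also reports oral bioavailability (%F), half-life (h), Cmax (µg/mL), clearance (mL/min/kg) and terminal volume Vz (mL/kg).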

[2] = Cmax in rat; assay type: ADME, organism-based; settings: in vivo; procedure, shortened: as §1
Rattus norvegicus [3] = assay: AUC/dose(mg/kg) in orally dosed rat; assay type: ADME, organism-based, Plasma; settings: in vivo, po; procedure, shortened: as §1
[4] = Half life in rat; assay type: ADME, organism-based; settings: in vivo; procedure, shortened: as §1
Integrin alpha-V/beta-3 = Integrin alpha-V/beta-3 (Homo sapiens, UniProt P05106+P06756); assay: Inhibition of Integrin alphaV Beta3 receptor by solid-phase receptor binding assay; assay type: protein-complex assay
Chain of Integrin alpha-V/beta-3 (P05106 27-788 limits assumed): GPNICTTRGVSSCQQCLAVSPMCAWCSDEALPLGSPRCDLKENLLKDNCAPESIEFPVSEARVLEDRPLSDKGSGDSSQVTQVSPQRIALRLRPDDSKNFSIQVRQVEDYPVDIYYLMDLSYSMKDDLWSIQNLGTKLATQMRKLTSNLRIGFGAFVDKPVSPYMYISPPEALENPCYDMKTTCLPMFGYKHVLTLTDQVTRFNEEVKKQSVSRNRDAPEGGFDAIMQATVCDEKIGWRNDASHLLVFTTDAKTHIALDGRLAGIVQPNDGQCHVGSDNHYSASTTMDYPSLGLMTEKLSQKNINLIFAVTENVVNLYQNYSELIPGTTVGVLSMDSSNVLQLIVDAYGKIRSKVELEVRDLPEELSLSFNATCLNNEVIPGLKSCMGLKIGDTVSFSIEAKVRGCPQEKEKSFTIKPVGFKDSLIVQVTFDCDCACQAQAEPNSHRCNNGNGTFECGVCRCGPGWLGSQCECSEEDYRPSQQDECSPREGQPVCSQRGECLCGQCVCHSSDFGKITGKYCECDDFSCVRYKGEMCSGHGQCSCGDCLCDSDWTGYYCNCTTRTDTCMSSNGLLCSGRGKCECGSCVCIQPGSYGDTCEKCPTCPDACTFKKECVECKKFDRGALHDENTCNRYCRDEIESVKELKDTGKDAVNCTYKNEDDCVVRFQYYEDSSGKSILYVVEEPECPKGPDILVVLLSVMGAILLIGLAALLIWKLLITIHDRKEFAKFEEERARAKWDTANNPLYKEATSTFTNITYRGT
Chain of Integrin alpha-V/beta-3 (P06756 31-889 limits assumed): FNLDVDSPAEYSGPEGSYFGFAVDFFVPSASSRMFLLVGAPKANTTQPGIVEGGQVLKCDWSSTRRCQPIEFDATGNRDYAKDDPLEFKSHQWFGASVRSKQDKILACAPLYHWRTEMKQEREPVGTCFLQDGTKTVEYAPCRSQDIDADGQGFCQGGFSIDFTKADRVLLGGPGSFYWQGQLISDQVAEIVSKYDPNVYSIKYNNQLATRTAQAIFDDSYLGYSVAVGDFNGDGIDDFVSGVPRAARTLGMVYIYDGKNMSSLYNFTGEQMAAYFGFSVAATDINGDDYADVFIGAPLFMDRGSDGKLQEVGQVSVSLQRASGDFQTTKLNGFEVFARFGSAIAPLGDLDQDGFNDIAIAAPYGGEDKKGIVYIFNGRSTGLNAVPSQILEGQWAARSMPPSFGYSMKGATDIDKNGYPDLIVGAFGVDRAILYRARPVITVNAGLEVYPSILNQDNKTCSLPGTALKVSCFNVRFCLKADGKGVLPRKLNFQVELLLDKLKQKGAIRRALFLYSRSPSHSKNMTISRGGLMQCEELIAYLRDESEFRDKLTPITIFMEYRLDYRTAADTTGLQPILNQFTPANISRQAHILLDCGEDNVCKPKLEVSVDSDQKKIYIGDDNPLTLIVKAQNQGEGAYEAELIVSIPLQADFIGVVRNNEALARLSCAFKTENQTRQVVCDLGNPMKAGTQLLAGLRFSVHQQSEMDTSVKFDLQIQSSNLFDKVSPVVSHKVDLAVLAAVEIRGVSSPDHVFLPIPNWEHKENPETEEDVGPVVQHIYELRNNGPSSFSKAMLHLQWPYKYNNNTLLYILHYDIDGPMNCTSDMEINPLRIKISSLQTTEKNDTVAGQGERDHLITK
Chain of Integrin alpha-V/beta-3 (P06756 891-1048 limits assumed): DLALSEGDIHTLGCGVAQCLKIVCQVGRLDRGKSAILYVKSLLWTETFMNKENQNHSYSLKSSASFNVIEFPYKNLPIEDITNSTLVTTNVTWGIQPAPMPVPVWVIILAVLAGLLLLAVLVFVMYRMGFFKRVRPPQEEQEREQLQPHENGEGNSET

Integrin alpha-V/beta-6 = Integrin alpha-V/beta-6 (Homo sapiens, UniProt P06756+P18564); assay: Inhibition of Integrin alphaV Beta6 receptor in HT29 cells by solid-phase receptor binding assay; assay type: cell-based, HT-29
Chain of Integrin alpha-V/beta-6 (P06756 31-889 limits assumed): as the sequence (P06756 31-889 limits assumed) above
Chain of Integrin alpha-V/beta-6 (P06756 891-1048 limits assumed): as the sequence (P06756 891-1048 limits assumed) above
Chain of Integrin alpha-V/beta-6 (P18564 22-788 limits assumed): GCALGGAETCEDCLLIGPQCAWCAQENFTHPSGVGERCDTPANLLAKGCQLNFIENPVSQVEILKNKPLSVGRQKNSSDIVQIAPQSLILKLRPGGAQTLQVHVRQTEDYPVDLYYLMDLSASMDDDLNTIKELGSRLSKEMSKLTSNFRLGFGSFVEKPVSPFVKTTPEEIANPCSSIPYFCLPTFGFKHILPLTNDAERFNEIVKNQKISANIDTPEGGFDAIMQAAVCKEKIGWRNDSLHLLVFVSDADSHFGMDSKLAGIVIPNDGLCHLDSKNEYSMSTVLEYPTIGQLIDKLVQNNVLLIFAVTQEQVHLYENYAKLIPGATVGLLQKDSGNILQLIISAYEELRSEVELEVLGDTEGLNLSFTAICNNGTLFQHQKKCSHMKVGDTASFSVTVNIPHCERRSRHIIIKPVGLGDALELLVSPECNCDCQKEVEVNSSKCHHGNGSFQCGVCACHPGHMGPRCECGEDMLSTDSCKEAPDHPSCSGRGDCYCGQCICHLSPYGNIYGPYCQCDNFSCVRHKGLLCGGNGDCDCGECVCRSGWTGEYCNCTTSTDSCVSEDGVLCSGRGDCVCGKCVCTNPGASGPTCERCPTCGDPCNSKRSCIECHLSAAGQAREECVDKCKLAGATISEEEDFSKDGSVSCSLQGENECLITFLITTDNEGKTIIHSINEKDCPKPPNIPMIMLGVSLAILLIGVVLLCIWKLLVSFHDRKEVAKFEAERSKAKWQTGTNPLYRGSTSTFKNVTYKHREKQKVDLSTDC

[5] = Bioavailability in rat; assay type: ADME, organism-based; settings: in vivo; procedure, shortened: as §1
[6] = Clearance in rat; assay type: ADME, organism-based; settings: in vivo; procedure, shortened: as §1
[7] = Volume of distribution in rat; assay type: ADME, organism-based; settings: in vivo, read-out: Vdss; procedure, shortened: as §1
[8] = biological target: Integrin alpha-IIb/beta-3 (Homo sapiens, UniProt P05106+P08514); assay: Inhibition of Integrin alphaIIb Beta3 receptor by solid-phase receptor binding assay; assay type: protein-complex assay
Chain of Integrin alpha-IIb/beta-3 (P05106 27-788 limits assumed): as the sequence (P05106 27-788 limits assumed) above
Chain of Integrin alpha-IIb/beta-3 (P08514 32-887 limits assumed): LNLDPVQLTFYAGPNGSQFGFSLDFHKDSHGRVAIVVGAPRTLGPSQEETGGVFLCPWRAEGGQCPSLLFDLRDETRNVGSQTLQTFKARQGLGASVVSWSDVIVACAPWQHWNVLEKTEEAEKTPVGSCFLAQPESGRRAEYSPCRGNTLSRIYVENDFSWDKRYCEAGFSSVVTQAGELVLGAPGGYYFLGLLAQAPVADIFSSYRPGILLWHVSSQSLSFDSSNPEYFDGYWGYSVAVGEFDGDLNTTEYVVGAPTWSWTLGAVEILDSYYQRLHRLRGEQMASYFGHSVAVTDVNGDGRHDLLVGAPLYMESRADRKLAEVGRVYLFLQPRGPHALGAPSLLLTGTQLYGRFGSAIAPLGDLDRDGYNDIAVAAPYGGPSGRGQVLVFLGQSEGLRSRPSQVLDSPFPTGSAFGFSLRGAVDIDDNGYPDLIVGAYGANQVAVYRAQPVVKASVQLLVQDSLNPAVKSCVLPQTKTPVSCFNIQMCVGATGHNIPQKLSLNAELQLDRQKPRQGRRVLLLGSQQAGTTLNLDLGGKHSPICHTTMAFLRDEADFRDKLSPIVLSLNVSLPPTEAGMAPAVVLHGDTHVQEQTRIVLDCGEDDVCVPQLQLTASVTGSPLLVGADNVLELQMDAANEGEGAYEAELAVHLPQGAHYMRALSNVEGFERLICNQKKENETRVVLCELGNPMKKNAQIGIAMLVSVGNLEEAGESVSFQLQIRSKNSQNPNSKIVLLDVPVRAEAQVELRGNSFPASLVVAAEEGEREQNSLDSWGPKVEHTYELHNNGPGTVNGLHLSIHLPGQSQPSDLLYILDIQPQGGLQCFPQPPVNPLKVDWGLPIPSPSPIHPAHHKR
Chain of Integrin alpha-IIb/beta-3 (P08514 891-1039 limits assumed): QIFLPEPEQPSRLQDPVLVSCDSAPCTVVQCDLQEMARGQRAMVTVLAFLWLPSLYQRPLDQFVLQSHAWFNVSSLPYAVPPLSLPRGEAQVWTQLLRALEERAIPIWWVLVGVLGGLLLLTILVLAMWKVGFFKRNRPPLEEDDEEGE

[9] = Bioavailability in dog; assay type: ADME, organism-based, Canis lupus familiaris; settings: in vivo
[10] = Half life in cynomonkey; assay type: ADME, organism-based, Macaca fascicularis; settings: cynomolgus monkey, in vivo
[11] = Half life in dog; assay type: ADME, organism-based, Canis lupus familiaris; settings: in vivo
[12] = Bioavailability in cynomonkey; assay type: ADME, organism-based, Macaca fascicularis; settings: cynomolgus monkey, in vivo

Row | Structure (SMILES) | AUC/dose (Rattus norvegicus [1]) [µg·h/mL] | Cmax [2] [ng/mL] | AUC/dose (Rattus norvegicus [3]) [µg·h/mL] | half-life [4] [h] | IC50 (Integrin alpha-V/beta-3) [nM] | IC50 (Integrin alpha-V/beta-6) [nM] | bioavailability [5] [%] | clearance [6] [mL/min/kg] | Vd [7] [L/kg] | IC50 [8] [nM] | further results
1 | COc1ccc(C(CC(=O)O)Cc2csc(CCCc3ccc4c(n3)NCCC4)n2)cn1 (configuration not stated) | 1.4 | 6600 | 1.6 | 6.3 | 1.23 | 1320 | > 100 | 12.3 | 2.95 |  | 
2 | Cc1ccc(C(CC(=O)O)Cc2csc(CCCc3ccc4c(n3)NCCC4)n2)cc1 (configuration not stated) |  |  |  |  | 11.1 | 5060 |  |  |  | 2000 | 
3 | COc1ccc(C(CC(=O)O)Cc2csc(CCCCNc3cc(N4CCSCC4)ccn3)n2)cn1 (configuration not stated) |  |  |  |  | 3.73 |  |  |  |  |  | 
4 | O=C(O)CC(Cc1nc(CCCc2ccc3c(n2)NCCC3)no1)c1ccc2c(c1)OCO2 (racemic) | 1.6 | 12000 | 1.5 | 1.4 |  |  | 95 | 10.9 | 0.733 |  | 
5 | COc1ccc(C(CC(=O)O)Cc2csc(CCCc3ccc4c(n3)NCCC4)n2)cc1F (configuration not stated) | 1.9 | 9100 | 1.8 | 4.3 | 2.17 | 3260 | 95 | 9 | 1.29 | 405 | 
6 | O=C(O)CC(Cc1csc(CCCc2ccc3c(n2)NCCC3)n1)c1ccc(F)c(F)c1 (configuration not stated) |  |  |  |  | 3.49 | 2120 |  |  |  | 484 | 
7 | O=C(O)CC(Cc1csc(CCCc2ccc3c(n2)NCCC3)n1)c1cnc(-c2ccc(Cl)cc2)s1 (configuration not stated) |  |  |  |  | 2.09 | 4300 |  |  |  | 559 | 
8 | COc1ccc(C(CC(=O)O)Cc2csc(CCCCNc3cc(N4CCCC4)ccn3)n2)cn1 (configuration not stated) |  |  |  |  | 3 |  |  |  |  |  | 
9 | COc1ccc(C(CC(=O)O)Cc2csc(CCCc3ccc4c(n3)NCCN4C)n2)cn1 (configuration not stated) |  |  |  |  | 1.24 |  |  |  |  |  | 
10 | O=C(O)C[C@H](Cc1csc(CCCCNc2cc(N3CCOCC3)ccn2)n1)c1ccc2c(c1)OCO2 |  |  |  |  | 1.56 |  |  |  |  |  | 
11 | O=C(O)CC(Cc1csc(CCCc2ccc3c(n2)NCCC3)n1)c1cnc(C2CC2)s1 (configuration not stated) | 2.4 | 22000 | 2.5 | 3.4 | 1.22 | 313 | > 100 | 6.8 | 1.02 |  | 
12 | CN1CCNc2nc(CCCc3nc(CC(CC(=O)O)c4ccc5c(c4)OCO5)cs3)ccc21 (configuration not stated) |  |  |  |  | 0.61 |  |  |  |  |  | 
13 | O=C(O)C[C@H](Cc1csc(CCCc2ccc3c(n2)NCCC3)n1)c1ccc2c(c1)OCO2 |  |  |  |  |  |  |  |  |  |  | bioavailability [9]: 60%; half-life [10]: 11.2 h; half-life [11]: 13 h; bioavailability [12]: 64%

The next lines start with results.

Row | AUC/dose (Rattus norvegicus [1]) [µg·h/mL] | Cmax [2] [ng/mL] | AUC/dose (Rattus norvegicus [3]) [µg·h/mL] | half-life [4] [h] | IC50 (Integrin alpha-V/beta-3) [nM] | IC50 (Integrin alpha-V/beta-6) [nM] | bioavailability [5] [%] | clearance [6] [mL/min/kg] | Vd [7] [L/kg] | IC50 [8] [nM] | Structure (SMILES) | further results
14 |  |  |  |  | 3.81 | 2440 |  |  |  | 636 | O=C(O)CC(Cc1csc(CCCc2ccc3c(n2)NCCC3)n1)c1ccc(Cl)cc1 (configuration not stated) | 
15 | 1.9 | 3000 | 1.7 | 7.1 | 1.2 | 841 | 90 | 8.7 | 2.68 |  | COCc1ncc(C(CC(=O)O)Cc2csc(CCCc3ccc4c(n3)NCCC4)n2)s1 (configuration not stated) | 
16 |  |  |  |  | 1.7 |  |  |  |  |  | O=C(O)C[C@H](Cc1csc(CCCCNc2cc(N3CCSCC3)ccn2)n1)c1ccc2c(c1)OCO2 | 
17 |  |  |  |  | 3.54 |  |  |  |  |  | COc1ccc(C(CC(=O)O)Cc2csc(CCCCNc3cc(N4CCOCC4)ccn3)n2)cn1 (configuration not stated) | 
18 | 2.2 | 6100 | 2.2 | 6.1 | 1.54 | 1740 | 98 | 7.3 | 2.04 | 350 | COc1cc(OC)cc(C(CC(=O)O)Cc2csc(CCCc3ccc4c(n3)NCCC4)n2)c1 (configuration not stated) | 
19 |  |  |  |  | 2.82 | > 10000 |  |  |  | 95.1 | Cc1nc2cc(C(CC(=O)O)Cc3csc(CCCc4ccc5c(n4)NCCC5)n3)ccc2s1 (configuration not stated) | 
20 |  |  |  |  | 1.26 |  |  |  |  |  | O=C(O)C[C@H](Cc1csc(CCCCNc2cc(N3CCCC3)ccn2)n1)c1ccc2c(c1)OCO2 | 
21 |  |  |  |  | 2.8 | 1310 |  |  |  | 559 | O=C(O)CC(Cc1csc(CCCc2ccc3c(n2)NCCC3)n1)c1cccc(F)c1 (configuration not stated) | 
22 |  |  |  |  | 1.77 | 2670 |  |  |  | 252 | O=C(O)CC(Cc1csc(CCCc2ccc3c(n2)NCCC3)n1)c1cnc(-c2ccccc2)s1 (configuration not stated) | 
23 | 5.2 | 19600 | 6.8 | 7 | 1.18 | 2390 | > 100 | 3.3 | 0.897 | 263 | O=C(O)CC(Cc1csc(CCCc2ccc3c(n2)NCCC3)n1)c1ccc2c(c1)OCO2 (configuration not stated) | 
